Test results from the EternaBench riboswitch data.

System: MS2 coat protein
Test: apparent Kd, MS2 coat protein; higher = weaker binding; RNA-MaP array; FMN 200 µM where present
Method in brief: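 Stalled E. coli RNA polymerase transcribed each design on Illumina sequencing-chip clusters. The clusters were titrated with SNAP-549-labelled MS2 coat protein, starting at 0.7 or 1.5 nM and doubling up to 3 µM, first without ligand and then with constant ligand, in 100 mM Tris-HCl pH 7.5, 80 mM KCl, 4 mM MgCl2, BSA, DTT, yeast tRNA and Tween-20. Green signal was normalised to red-channel RNA signal and to the control-cluster median Fmax. The apparent Kd is the median of filtered binding-curve fits made for each cluster.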

[1] = designed as: OFF switch for flavin mononucleotide, no ligand
[2] = ligand present: flavin mononucleotide, designed as: OFF switch for flavin mononucleotide
[3] = designed as: ON switch for flavin mononucleotide, no ligand
[4] = ligand present: flavin mononucleotide, designed as: ON switch for flavin mononucleotide

Sequence	apparent Kd [1] [nM]	apparent Kd [2] [nM]	apparent Kd [3] [nM]	apparent Kd [4] [nM]
CUUCGUGAUGCAGGAUAUGUUUGCUUUUUGCGCACAGAAGGGCAUCACAUGAGGAUCACCCAUGUGAGUAGAAAACCGUGGAAA	14.1	79.3		
GCGAUUUUGUAAGGAUAUACACGAGUUUUAAGUGUAGAAGGUACUUACAUGAGGAUCACCCAUGUAUAAAUGUAUAAUAGUCGC			9.11	7.51
GAUCGGUGAGGAUAUACAUUUUAGCUCCUCGUAAAGCCAUGACAUGAGGAUCACCCAUGUAGAAGGUAUUGUGU	22.3	20		
UUGUUGUAUGUAGGAUAUGCAUAUUAUUAUUAUGCAGAAGGACAUGAGGAUCACCCAUGUAUAUUAUUAUUAUAUGUUAUAUAU	26	34.2		
GGGUACAUCGGAGGAUAUCAUGAAAAUACAUGAGGAUCACCCAUGUCGAUGGAGACAUCGGAGAUUGAGAAGGCCGAUGUACCG			11.9	6.01
GGGUACAUCGGAGGAUAUCAUGUAAAUACAUGAGGAUCACCCAUGUCGGUGGAGACAUCGGAGAUUGAGAAGGCCGAUGUACCG				12.7
GGUUGGCGAGGAUAUACAUGAGGAUCACCCAUGUGGUCCUGUGGCUGAUCUUGCCUUUGUAGAAGGCGCGAAUC	25.4	103		
UGUUGUUCAGGAUAUGAUGUCUUAUACAUGAGGAUCACCCAUGUGGGUCCUGAUUUGGCGUCAGAAGGGAAUGUUG	551	569		
CAGGUAGACUGAGGAUAUACAAUAAACAGCUAGUCUAUCUAGCUGCCCACAUGAGGAUCACCCAUGUAGAAGGCAGUCUGCCUG	18.1	52.5		
ACAUGAGGAUCACCCAUGUUAAGCGAGGAUAUUUCACUGCACAUGAGGUUCGCCCAUGUCCUGCGGAAGAAGGUGCGAAUAAUU			33.4	17.1
GGUUAAUAUCGAGGAUAUGUCUAGACACAUGAGGAUCACCCAUGUAUGUGUAUAGAAGGCGAUAUUAACAGCAUGUUACAUGCU			40.8	16
GGAAUAUUUACAGGAUAUGAUUUGUAAAUUCGAUCAGAAGGGUAGAUGUCUUACACGGUUUGUUACAUGAGGAUCACCCAUGUU			126	42
GUGACGAAUGUAGGAUAUGCUGAGGAUAACUCAGCAGAAGGACAUGAGGAUCACCCAUGUCAUCCUAAUAAUAAAUAACGUCAC	14.8	18.8		
AGACAUACUCAAGGAUAUCGUCGUACAUGAGGAUCACCCAUGUCGCACUUCUAAAGAGAAGUUGGCGAGAAGGUGAGGUUCGUU			18.8	7.76
GCUCAGUAAGGAUAUUAAUGGCACUGUUAUUCAGCGCCAGCUGAGAAGGUACAUGAGGAUCACCCAUGUGGUGA	228	135		
AUAGCACAUGAGGAUCACCCAUGUGAGGAUAUUAGACCAUGGCUCUCAAAGACCAUGCUGAGAAGGCACUCGGG	35.5	82.5		
GACCUCACGGUCAGGAUAUCAGAACGUAAUGCGCAUGAGAAGGGACAUGAGGAUCACCCAUGUGGGCUCGUCGC	13.5	17		
GGGCUUUGGGAGAAGGUACAAUAAAUUAGGAGAACAUGAGGAUCACCCAUGUAAGGAUAUCCCAUGUUGUAUUAUGGUACAACC	519	273		
AUAAUGAGUCAAGGAUAUCCGAGCUGAAUGCUUGGAGAAGGUGACAUGAGGAUCACCCAUGUCUCUCCGAGCAUGGUAUUCUCA	28.4	26.6		
AAUAUGUUGCAGAAGGCUAUAUUGUGGUAGUACCUCAUGACAUGAGGAUCACCCAUGUUUGUGUUGGAGGAUAUGCAAUAUAUU	16.2	64.9		
UGUUUUCAUGUAGGAUAUGCUUGUCGUAGAUACGCAGAAGGACAUGAGGAUCACCCAUGUUAAAGCGUCAGAGUAUAGAUUCUU	17.9	45.6		
AGAAACUACGAGAAGGACAUAUGAUUCUUCAGAUACAUGAGGAUCACCCAUGUAGGAUAUCGUAGUUUCAGGAUCGUGAGAUCA	14	97.7		
UUAAAUCAUGUAGGAUAUGCAUGGCGAAGCUACGCAGAAGGACAUGAGGAUCACCCAUGUUAUAGCUACCCGUUACGGUGGCAA	89.1	239		
ACAUGAGGAUCACCCAUGUAUACAUAGGAUAUUGGUGAUCAGGCAUGUUUUACAGGAUAUGUCUGCGAGAAGGAUGCACGUUGC			810	452

Sequence	apparent Kd [1] [nM]	apparent Kd [2] [nM]	apparent Kd [3] [nM]	apparent Kd [4] [nM]
AGGCGACAUGAGGAUCACCCAUGUGAGGAUAUCGAACUCAACUGAGGAGAGAGUAAGGCGAGAAGGCACACAGU	22.1	36.4		
UUACCUCAUGAGAAGGACAUGAGGAUCACCCAUGUAGGAUAUCGUGGGAGACUGGUAUUGAAUCUUCGGAUUCAAUACCAGUCU			375	29.7
AAUUAGGUCACAGGAUAUACUACAUCCAAUGCUGUAGAAGGGUGACACAUUCUGUGCAGACAUGAGGAUCACCCAUGUAACCAC			27.9	12.8
GGAUGACAAAGUCAUCCAUUACGAACAUGAGGAUCACCCAUGUAGGAUAUGCUUCUCAAAGAGAAGCAGAAGGACAUGUGUCUU	30.1	157		
UUUGUUGUUGUGAGGAUAUCGUAGUUAUUUUGAAACGAGAAGGCACAUGAGGAUCACCCAUGUUUGUUGAUGGU	30.7	127		
UGUGUUAUCGGAGGAUAUCGAUAUCAAACAUGAGGAUCACCCAUGUUGAGGAUCACCCAUGUCCACGAGAAGGCCGGCGUAGUG			18.1	18.3
UUUUGACAUGAGGAUCACCCAUGUGAGGAUAUGAUGCGAUCGUCGAAAGACGAUAGCAUCAGAAGGCACAUAUG	112	336		
AUGCCGUGCAGAGCGCGACGGCGUACAUGAGGAUCACCCAUGUAGGAUAUACUACACAAAGUGUAGUAGAAGGACAUGCGACUG	62	145		
GUGUACAGAGGAUAUACAUAAGCUAGGAAACUAGCAUCUUCACAUGAGGAUCACCCAUGUAGAAGGCUGUACAC	19.8	78.5		
UCAUCAGCGGGCGGGUCGGUUGGACAUGAGGAUCACCCAUGUAGAAGGACCGGUGGACUCCGGCGGUAGGAUAUACAUUUGGUG	16.1	26.3		
GGAAAACAUGAGGAUCACCCAUGUGAGGAUAUCGAUGUCCAAAAAAAGGUGCGGGACUCGAGAAGGCACUUGGA	55.6	47		
GCUGCGCGAGGAUAUGCGGUUCGCGCGGUGGCCGCUGGCGGACAUGAGGAUCACCCAUGUAGAAGGCGUGCGGG	17	19.4		
ACAUGAGGAUCACCCAUGUUAAACGAGGAUAUAUGACUGCACAUGAGGUUCACCCAUGUUCUGCCGUAGAAGGUGUAAAUAAUU			43.3	42.8
UUACAGUGCGGGUAGGAUAUGUAGGGUGGUACAUGAGGAUCACCCAUGUAUCCACCCUUCGACCGGCAGAAGGGCCUAUCACUGC			15.9	13.6
CGACCACAUGAGGAUCACCCAUGUAAGGAUAUAUUGAAUGAGCCGGCGGCAGUAAAAGAUAGAAGGUGCGUGUA	23.1	22		
CCAAGCUGUGUGAGGAUAUGCUGAACCUUGGUUCAGCAGAAGGCACAUGAGGAUCACCCAUGUGAAGAGCUUGG	17.3	69.3		
AUCCUGCGAGGAUAUACAUAGUUUUGUUUGUUUUGUCUCAAACAUGAGGAUCACCCAUGUAGAAGGUGCGUCAC	155	130		
GCUGUCGCAUGAGGAUAUGGUCAGCUUUGCUGACCAGAAGGCAUGUCAAUAGACAUGAGGAUCACCCAUGUAGUAAAGACAGCU			375	33.9
ACAUGUUAUGUAGGAUAUUAUACACAUGAGGAUCACCCAUGUAACCGGAGGCUUUACUAUGAGUAUGAGAAGGGUAUGAACAUG	138	145		
CUUUUGUGAGGAUAUUAGUAGUAAAUGAAUAAAAUUACUACUGAGAAGGCACAUGAGGAUCACCCAUGUUCCUC	44.1	493		
GUUCUUCCUGUAAGGAUAUCCAUGUAUCAAUGUAUGGAGAAGGUACAUGAGGAUCACCCAUGUCACCCGCGUUA	16.6	39.8		
CGGGCCGUCUACAUGAGGAUCACCCAUGUGACGGAAGUAACACAGGAUAUCCUCUAAUUGUAGACGGAGAAGGGUGGCCCGAAU			28.9	159
CAAUUCCGAGGAUAUACAUGAGGAUCACCCAUGUCGGGCCUCAGCGUUUAGCGCCUAAGUAGAAGGUGGGUUUC	42.9	40.4		
UGUGCGUAUGUGAGGAUAUGCUGGUCCUUGGAUCGGCAGAAGGCACAUGAGGAUCACCCAUGUGGUGUCGUUCC	144	57.8		
